Source: ChEMBL document CHEMBL4376884, “Toward a Rational Design of Polyamine-Based Zinc-Chelating Agents for Cancer Therapies” (J Med Chem, 2020)
Active and inactive are the calls of the source. No cut-off for these calls is given here.

What was measured:
LN-229 [1] = experiment: Induction of apoptosis in human LN229 cells assessed as increase in caspase-3/7 activation at 10 uM incubated for 48 hrs by luminometric caspase-glo 3/7 assay; type: functional, cell-based
Procedure, shortened: (§1)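 Cells in RPMI or DMEM with 10% heat-inactivated FBS and penicillin/streptomycin, 37 °C, 5% CO2, treated with 10 µM compound for 48 h. Caspase-3 and caspase-7 activity read by luminescent Caspase-Glo 3/7 assay, reported as fold induction over untreated cells; mean ± SD of three independent experiments, each in triplicate.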

LN-229 [2] = experiment: Cell cycle arrest in human LN229 cells assessed as cell accumulation at G1 phase at 10 uM incubated for 48 hrs by propidium iodide staining based flow cytometry analysis relative to control; type: functional
PC-3 [3] = experiment: Induction of apoptosis in human PC3 cells assessed as increase in early and late apoptotic cells at 10 uM incubated for 72 hrs by annexin V-FITC and propidium iodide staining based flow cytometry analysis relative to control; type: functional
LN-229 [4] = experiment: Induction of cell morphological changes in human LN229 cells assessed as cell rounding at 10 uM incubated for 24 to 48 hrs by phase contrast microscopy; type: functional, cell-based
Procedure, shortened: (§2)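 LN229 and PC3 cells exposed to 10 µM compound for the indicated time-points, then imaged live by phase-contrast microscopy for morphology.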

PC-3 [5] = experiment: Induction of apoptosis in human PC3 cells assessed as necrotic cells at 10 uM incubated for 72 hrs by annexin V-FITC and propidium iodide staining based flow cytometry analysis (reference value: 0.30 %); type: functional
Jurkat [6] = experiment: Antiproliferative activity against human Jurkat cells assessed as reduction in cell viability incubated for 48 hrs by cell titer-glo assay; type: functional, cell-based
Procedure, shortened: (§3)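 Dose-response: cells plated, treated 24 h later for 48 h, then ATP measured by CellTiter-Glo luminescence. IC50 given as mean ± SD from three independent experiments, each in triplicate. Fibroblasts came from individuals. Cells were kept in RPMI or DMEM with 10% heat-inactivated FBS and penicillin/streptomycin at 37 °C, 5% CO2.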

PC-3 [7] = experiment: Induction of cellular senescence in human PC3 cells assessed as increase in beta-gal-positive cells at 10 uM incubated for 24 hrs by X-Gal staining based microscopic assay relative to control; type: functional
Procedure, shortened: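 LN229 and PC3 cells, 12×10^4 per well in 6-well plates, treated with 10 µM compound for 24 h. Senescence-associated β-gal staining: fixed in 2% formaldehyde/0.2% glutaraldehyde for 10 min at RT, stained with 1 mg/mL X-gal at 37 °C for 24 h without CO2. Blue cells counted in at least 10 fields at 10x and given as percent of total; four independent experiments. Morphology viewed by phase contrast at ×100.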

PC-3 [8] = experiment: Induction of apoptosis in human PC3 cells assessed as late apoptotic cells at 10 uM incubated for 24 hrs by annexin V-FITC and propidium iodide staining based flow cytometry analysis (reference value: 0.52 %); type: functional
PC-3 [9] = experiment: Induction of apoptosis in human PC3 cells assessed as necrotic cells at 10 uM incubated for 24 hrs by annexin V-FITC and propidium iodide staining based flow cytometry analysis (reference value: 0.30 %); type: functional
Jurkat [10] = experiment: Antiproliferative activity against human Jurkat cells assessed as reduction in cell viability at 10 uM incubated for 48 hrs by cell titer-glo assay; type: functional, cell-based
Procedure, shortened: (§4)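 Cells plated and treated 24 h later with 10 µM compound for 48 h; viable cells quantified by CellTiter-Glo ATP luminescence. Expressed as percentage of viable cells relative to untreated; mean ± SD of three independent experiments, each in triplicate.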

Granta-519 [11] = experiment: Antiproliferative activity against human GRANTA-519 cells assessed as reduction in cell viability at 10 uM incubated for 48 hrs by cell titer-glo assay; type: functional, cell-based; procedure, shortened: as §4
PC-3 [12] = experiment: Induction of cell morphological changes in human PC3 cells assessed as random membrane blebbing at 10 uM incubated for 24 to 48 hrs by phase contrast microscopy; type: functional, cell-based; procedure, shortened: as §2
LN-229 [13] = experiment: Antiproliferative activity against human LN229 cells assessed as reduction in cell viability at 10 uM incubated for 48 hrs in presence of Fe2+ ion by MTT assay; type: functional, cell-based
Procedure, shortened: (§5)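 LN229 and PC3 cells plated, then 24 h later given 10 µM compound with or without 15 µM ZnCl2, CuCl2, FeCl2 or FeCl3 for 48 h. Medium replaced, MTT (12 mM solution) added for 4 h, formazan dissolved in DMSO, absorbance read at 540 nm. Percent viable versus untreated; mean ± SD of three experiments in triplicate.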

PC-3 [14] = experiment: Cell cycle arrest in human PC3 cells assessed as cell accumulation at G2/M phase at 10 uM incubated for 24 hrs by propidium iodide staining based flow cytometry analysis relative to control; type: functional
LN-229 [15] = experiment: Cell cycle arrest in human LN229 cells assessed as cell accumulation at S phase at 10 uM incubated for 48 hrs by propidium iodide staining based flow cytometry analysis relative to control; type: functional
Granta-519 [16] = experiment: Antiproliferative activity against human GRANTA-519 cells assessed as reduction in cell viability incubated for 48 hrs by cell titer-glo assay; type: functional, cell-based; details: Granta-519, 48 h; procedure, shortened: as §3
LN-229 [17] = experiment: Antiproliferative activity against human LN229 cells assessed as reduction in cell viability at 10 uM incubated for 48 hrs in presence of Fe3+ ion by MTT assay; type: functional, cell-based; procedure, shortened: as §5
Homo sapiens [18] = species: Homo sapiens; experiment: Induction of apoptosis in human SP53 cells assessed as increase in caspase-3/7 activation at 10 uM incubated for 48 hrs by luminometric caspase-glo 3/7 assay; type: functional, cell-based; procedure, shortened: as §1
Z-138 = experiment: Antiproliferative activity against human Z138 cells assessed as reduction in cell viability at 10 uM incubated for 48 hrs by cell titer-glo assay; type: functional, cell-based; procedure, shortened: as §4
PC-3 [19] = experiment: Induction of apoptosis in human PC3 cells assessed as increase in caspase-3/7 activation at 10 uM incubated for 48 hrs by luminometric caspase-glo 3/7 assay; type: functional, cell-based; procedure, shortened: as §1
SW480 = experiment: Induction of apoptosis in human SW480 cells assessed as increase in caspase-3/7 activation at 10 uM incubated for 48 hrs by luminometric caspase-glo 3/7 assay; type: functional, cell-based; procedure, shortened: as §1
LN-229 [20] = experiment: Induction of apoptosis in human LN229 cells at 10 uM incubated for 24 to 48 hrs by annexin V-FITC and propidium iodide staining based flow cytometric analysis; type: functional, cell-based
PC-3 [21] = experiment: Cell cycle arrest in human PC3 cells assessed as cell accumulation at S phase at 10 uM incubated for 48 hrs by propidium iodide staining based flow cytometry analysis relative to control; type: functional
LN-229 [22] = experiment: Metal chelating activity in human LN229 cells assessed as decrease in intracellular concentration of labile zinc ions by measuring reduction in zinquin-Zn2+ complex formation incubated for 12 hrs followed by incubation with fluorophore-zinquin for 30 mins by spectrofluorometric analysis; type: cell-based
Procedure, shortened: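 LN229 cells were treated 12 h, trypsinized, pelleted and checked by Trypan Blue. Then 6x10⁶ cells in 1 mL PBS were loaded with Zinquin 25 μM for 30 min at 37 °C in the dark. Fluorescence was read at ex 370/em 475 nm with a 400–600 nm scan, normalized to cell number, untreated set to 100; four independent experiments.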

Homo sapiens [23] = species: Homo sapiens; experiment: Antiproliferative activity against human SP53 cells assessed as reduction in cell viability at 10 uM incubated for 48 hrs by cell titer-glo assay; type: functional, cell-based; procedure, shortened: as §4
MCF7 = experiment: Induction of apoptosis in human MCF7 cells assessed as increase in caspase-3/7 activation at 10 uM incubated for 48 hrs by luminometric caspase-glo 3/7 assay; type: functional, cell-based; procedure, shortened: as §1

Compound: c1ccc(CNCCN(CCNCc2ccccn2)Cc2ccc3ccccc3c2)nc1
- Activity (LN-229 [1]): Active
- Activity (LN-229 [2]): 74.7%
- fold change (FC) (PC-3 [3]): 30
- Activity (LN-229 [4]): Active
- Activity (PC-3 [5]): 2.32%
- IC50 (Jurkat [6]): 3170 nM
- Activity (PC-3 [7]): 50%
- Activity (PC-3 [8]): 2.17%
- Activity (PC-3 [9]): 1.53%
- Activity (Jurkat [10]): Active
- Activity (Granta-519 [11]): Active
- Activity (PC-3 [12]): Active
- Activity (LN-229 [13]): Active
- Activity (PC-3 [14]): 17.2%
- Activity (LN-229 [15]): 10.8%
- IC50 (Granta-519 [16]): 4340 nM
- Activity (LN-229 [17]): Active
- Activity (Homo sapiens [18]): Active
- Activity (Z-138): Active
- Activity (PC-3 [19]): Active
- Activity (SW480): Active
- Activity (LN-229 [20]): Active
- Activity (PC-3 [21]): 7.7%
- Activity (LN-229 [22]): Dose-dependent effect
- Activity (Homo sapiens [23]): Active
- Activity (MCF7): Active

Compound: CN(CCNCc1ccccn1)CCNCc1ccccn1
- Activity (LN-229 [1]): Active
- Activity (LN-229 [2]): 66.1%
- fold change (FC) (PC-3 [3]): 30
- Activity (LN-229 [4]): Active
- Activity (PC-3 [5]): 3.5%
- IC50 (Jurkat [6]): 1990 nM
- Activity (PC-3 [7]): Active
- Activity (PC-3 [8]): 2.13%
- Activity (PC-3 [9]): 1.78%
- Activity (Jurkat [10]): Active
- Activity (Granta-519 [11]): Active
- Activity (PC-3 [12]): Active
- Activity (LN-229 [13]): Active
- Activity (PC-3 [14]): 19.7%
- Activity (LN-229 [15]): 13.5%
- IC50 (Granta-519 [16]): 2090 nM
- Activity (LN-229 [17]): Active
- Activity (Homo sapiens [18]): Active
- Activity (Z-138): Active
- Activity (PC-3 [19]): Active
- Activity (SW480): Active
- Activity (LN-229 [20]): Active
- Activity (PC-3 [21]): 7.2%
- Activity (LN-229 [22]): Dose-dependent effect
- Activity (Homo sapiens [23]): Active
- Activity (MCF7): Active
